Source: ChEMBL document CHEMBL1143817, “Pharmacokinetics of penicillin g in very-low-birth-weight neonates” (Antimicrob Agents Chemother, 2007)
Where “and” joins values, the source holds several entries; their conditions need not be identical. Identical values can stand only once.

What was measured:
Format in all cases: ADME, organism-based
Homo sapiens [1] = experiment: Effect on glomerular filtration in human very low birth weight preterm neonates urine assessed as creatinine excretion at 15 mg/kg, iv administered every 12 hrs after 24 hrs; design: dose 15 mg/kg, route intravenous; settings: in vivo
In short: (§1)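 Creatinine excretion was measured in urine collected in 4-h intervals over the 12 h after a steady-state IV penicillin G dose (25,000 or 50,000 IU/kg q12h). Diapers were weighed to estimate losses, and a period was accepted if ≥90% of its output was collected. Excretion is expressed per 24 h per kg.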

Homo sapiens [2] = experiment: Effect on glomerular filtration in human very low birth weight preterm neonates urine assessed as creatinine excretion at 30 mg/kg, iv administered every 12 hrs after 24 hrs; design: dose 30 mg/kg, route intravenous; settings: in vivo; in short: as §1
Homo sapiens [3] = experiment: Effect on glomerular filtration in human very low birth weight preterm neonates urine assessed as creatinine clearance at 30 mg/kg, iv administered every 12 hr after 24 hrs; design: dose 30 mg/kg, route intravenous; settings: in vivo
[4] = Half life in human very low birth weight preterm neonates at 28 mg/kg, iv administered every 12 hrs after 24 hrs; design: dose 28 mg/kg, route intravenous; settings: in vivo
In short: (§2)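 Penicillin G was diluted in normal saline to 50,000 IU/ml and given as a slow (~2 min) IV bolus q12h (group 1, 50,000 IU/kg; group 2, 25,000 IU/kg) to neonates of <28 wk GA and <1,200 g. Plasma was sampled at steady state (doses 3–8): predose and at 2 and 30 min, 1.5, 4, 8 and 12 h. Assay by HPLC-UV (200 nm). AUC0-12 by log-linear trapezoidal rule; noncompartmental bolus model.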

[5] = Half life in human very low birth weight preterm neonates at 14.3 mg/kg, iv administered every 12 hrs after 24 hrs; design: dose 14.3 mg/kg, route intravenous; settings: in vivo; in short: as §2
[6] = Half life in human term neonates at 15 mg/kg, im administered every 12 hrs after 24 hrs; design: dose 15 mg/kg, route intramuscular; settings: in vivo
[7] = Half life in human adults at […], iv administered every 12 hrs after 24 hrs; design: route intravenous; settings: in vivo
[8] = Cmax in human very low birth weight preterm neonates at 28 mg/kg, iv administered every 12 hrs after 24 hrs; design: dose 28 mg/kg, route intravenous; settings: in vivo; in short: as §2
[9] = Cmax in human very low birth weight preterm neonates at 14 mg/kg, iv administered every 12 hrs after 24 hrs; design: dose 14 mg/kg, route intravenous; settings: in vivo; in short: as §2
[10] = Cmax in human term neonates at 15 mg/kg, im administered every 12 hrs after 24 hrs; design: dose 15 mg/kg, route intramuscular; settings: in vivo
[11] = Cmax in human adults at […], iv administered every 12 hrs after 24 hrs; design: route intravenous; settings: in vivo
[12] = Cmin in human very low birth weight preterm neonates at 28 mg/kg, iv administered every 12 hrs after 24 hrs; design: dose 28 mg/kg, route intravenous; settings: in vivo, read-out: Cmin; in short: as §2
[13] = Clearance in human very low birth weight preterm neonates at 28 mg/kg, iv administered every 12 hrs after 24 hrs; design: dose 28 mg/kg, route intravenous; settings: in vivo; in short: as §2
[14] = Clearance in human very low birth weight preterm neonates at 14 mg/kg, iv administered every 12 hrs after 24 hrs; design: dose 14 mg/kg, route intravenous; settings: in vivo; in short: as §2
Homo sapiens [15] = experiment: Effect on glomerular filtration in human very low birth weight preterm neonates urine assessed as creatinine clearance at 15 mg/kg, iv administered every 12 hr after 24 hrs; design: dose 15 mg/kg, route intravenous; settings: in vivo
[16] = Effect on glomerular filtration in human very low birth weight preterm neonates urine assessed as drug clearance at 30 mg/kg, iv administered every 12 hrs after 24 hrs; design: dose 30 mg/kg, route intravenous; settings: read-out: CL_renal
[17] = Effect on glomerular filtration in human very low birth weight preterm neonates urine assessed as drug clearance at 15 mg/kg, iv administered every 12 hrs after 24 hrs; design: dose 15 mg/kg, route intravenous; settings: read-out: CL_renal
[18] = Volume of distribution at steady state in human very low birth weight preterm neonates at 28 mg/kg, iv; design: dose 28 mg/kg, route intravenous; settings: in vivo, read-out: Vdss; in short: as §2
[19] = Volume of distribution at steady state in human very low birth weight preterm neonates at 14 mg/kg, iv; design: dose 14 mg/kg, route intravenous; settings: in vivo, read-out: Vdss; in short: as §2
Homo sapiens [20] = experiment: Volume of distribution at steady state in human term neonates at 15 mg/kg, im administered every 12 hrs after 24 hrs; design: dose 15 mg/kg, route intramuscular; settings: in vivo
[21] = Volume of distribution at steady state in human adults at […], iv administered every 12 hrs after 24 hrs; design: route intravenous; settings: in vivo, read-out: Vdss
[22] = AUC (0 to 12) in human very low birth weight preterm neonates at 28 mg/kg, iv administered every 12 hrs after 24 hrs; design: time < 12 hr, dose 28 mg/kg, route intravenous; settings: plasma; in short: as §2
[23] = AUC (0 to 12) in human very low birth weight preterm neonates at 14 mg/kg, iv administered every 12 hrs after 24 hrs; design: time < 12 hr, dose 14 mg/kg, route intravenous; settings: plasma; in short: as §2

CC1(C)S[C@@H]2[C@H](NC(=O)Cc3ccccc3)C(=O)N2[C@H]1C(=O)O [PENICILLIN G]
Activity (Homo sapiens [1]): 70.6 µmol/kg
Activity (Homo sapiens [2]): 50.6 µmol/kg
Creatinine_CL (Homo sapiens [3]): 0.26 ml/min and 0.3 ml/min.kg
half-life [4]: 3.8 h
half-life [5]: 4.6 h
half-life [6]: 3.4 h
half-life [7]: 0.5 h
Cmax [8]: 146000 ng/mL
Cmax [9]: 58900 ng/mL
Cmax [10]: 22000 ng/mL
Cmax [11]: 45000 ng/mL
concentration at 24 h [12]: 7100 ng/mL
clearance [13]: 1.2 mL/min/kg
clearance [14]: 1.5 mL/min/kg
Creatinine_CL (Homo sapiens [15]): 0.53 ml/min and 0.57 ml/min.kg
CL renal [16]: 0.27 mL/min and 0.46 mL/min/kg
CL renal [17]: 0.31 mL/min and 0.38 mL/min/kg
Vd [18]: 0.41 L/kg
Vd [19]: 0.64 L/kg
Vdss (Homo sapiens [20]): 0.51 L/kg
Vd [21]: 0.5 L/kg
AUC at 12 h [22]: 389 µg·h/mL
AUC at 12 h [23]: 161 µg·h/mL
